Calls of active or inactive are those of the source. No cut-off for these calls is given here.
Tests used:
U-87 MG [1] = assay: Induction of cell cycle arrest in human U87MG cells assessed as accumulation at S phase at 1 to 20 uM after 48 hrs by flow cytometric analysis; format: functional, cell-based; settings: U-87MG ATCC
Procedure, shortened: (§1)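 2 × 10^5 cells per dish exposed 48 h (1−20 μM per legend); harvested, fixed in cold 70% ethanol at −20 °C, stained with propidium iodide plus RNase A (100 U/mL) 30 min at room temperature; percentage in G1, S, G2/M by flow cytometry. Three experiments in triplicate.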

[2] = Cytotoxicity against normal human astrocytes assessed as decrease in cell viability after 48 hrs by MTT assay; format: cell-based; settings: astrocyte
Procedure, shortened: (§2)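 Cells (T98G, U87-MG, NHA; 3 × 10^4 per well) plated, next day exposed to serial dilutions (1−50 μM) for 48 h at 37 °C, 5% CO2. MTT (5 mg/mL) added for 3 h; crystals solubilized in 50% DMF/20% SDS pH 4.5; OD at 620 nm. Viability = % of DMSO (0.1% final) controls. Means ± SEM, three experiments in triplicate.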

U-87 MG [3] = assay: Induction of cell cycle arrest in human U87MG cells assessed as accumulation at G2/M phase at 1 to 20 uM after 48 hrs by flow cytometric analysis; format: functional, cell-based; settings: U-87MG ATCC; procedure, shortened: as §1
T98G [4] = assay: Induction of apoptosis in human T98G cells at 1 to 50 uM after 48 hrs by propidium iodide staining based flow cytometric analysis; format: functional, cell-based
Procedure, shortened: (§3)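 Cells treated 1−50 μM for 24 or 48 h, washed in PBS, resuspended in 0.1% sodium citrate, 0.1% Triton X-100, 50 μg/mL propidium iodide, 30 min at 4 °C in dark. Nuclei analyzed by flow cytometry, DNA on log scale, debris gated out; percent hypodiploid (sub-G1) nuclei reported. Three experiments in triplicate.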

T98G [5] = assay: Induction of cell cycle arrest in human T98G cells assessed as accumulation at G0/G1 phase at 1 to 20 uM after 48 hrs by flow cytometric analysis; format: functional, cell-based; procedure, shortened: as §1
U-87 MG [6] = assay: Induction of apoptosis in human U87MG cells at 1 to 50 uM after 48 hrs by propidium iodide staining based flow cytometric analysis; format: functional, cell-based; settings: U-87MG ATCC; procedure, shortened: as §3
T98G [7] = assay: Induction of cell cycle arrest in human T98G cells assessed as accumulation at G2/M phase at 1 to 20 uM after 48 hrs by flow cytometric analysis; format: functional, cell-based; procedure, shortened: as §1
T98G [8] = assay: Anticancer activity against human T98G cells assessed as decrease in cell viability at 50 uM after 48 hrs by MTT assay; format: functional; procedure, shortened: as §2
U-87MG ATCC = assay: Anticancer activity against human U87MG cells assessed as decrease in cell viability at 50 uM after 48 hrs by MTT assay; format: functional, cell-based; procedure, shortened: as §2
T98G [9] = assay: Induction of cell cycle arrest in human T98G cells assessed as accumulation at S phase at 1 to 20 uM after 48 hrs by flow cytometric analysis; format: functional, cell-based; procedure, shortened: as §1
U-87 MG [10] = assay: Induction of cell cycle arrest in human U87MG cells assessed as accumulation at G0/G1 phase at 1 to 20 uM after 48 hrs by flow cytometric analysis; format: functional, cell-based; settings: U-87MG ATCC; procedure, shortened: as §1

For `CC(C)=CCC1C(=O)C(C(=O)CC(C)C)=C(O)C(O)(CC=C(C)C)C1=O` (stereo unspecified) [HUMULONE], the Activity (U-87 MG [1]) was “inactive”, the Activity [2] was “Non-toxic” and the Activity (U-87 MG [3]) was “inactive”. For the same molecule, the Activity (T98G [4]) was “inactive”, the Activity (T98G [5]) was “inactive” and the Activity (U-87 MG [6]) was “inactive”. The Activity (T98G [7]) was “inactive”, the Activity (T98G [8]) was “inactive” and the Activity (U-87MG ATCC) was “inactive”. For the same molecule, the Activity (T98G [9]) was “inactive” and the Activity (U-87 MG [10]) was “inactive”.
